Results from ChEMBL document CHEMBL1131015, “Homonojirimycin isomers and N-alkylated homonojirimycins: structural and conformational basis of inhibition of glycosidases” (J Med Chem, 1998).

What was measured:
[1] = target: T1, Tissue alpha-L-fucosidase (Rattus norvegicus) (UniProt P17164); conditions: 1000 uM
T1 sequence (whole entry): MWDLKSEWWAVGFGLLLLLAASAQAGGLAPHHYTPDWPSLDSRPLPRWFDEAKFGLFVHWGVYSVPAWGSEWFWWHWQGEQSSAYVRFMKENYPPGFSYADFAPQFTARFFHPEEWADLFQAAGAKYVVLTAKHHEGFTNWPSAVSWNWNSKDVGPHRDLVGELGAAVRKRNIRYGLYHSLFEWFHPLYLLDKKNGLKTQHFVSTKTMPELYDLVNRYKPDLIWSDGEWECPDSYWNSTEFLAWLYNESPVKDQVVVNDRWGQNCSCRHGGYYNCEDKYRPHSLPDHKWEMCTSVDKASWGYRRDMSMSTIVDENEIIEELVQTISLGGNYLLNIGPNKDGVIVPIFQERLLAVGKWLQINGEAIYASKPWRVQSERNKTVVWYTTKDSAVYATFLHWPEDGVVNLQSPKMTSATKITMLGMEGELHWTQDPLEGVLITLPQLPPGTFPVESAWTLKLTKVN

[2] = target: Alpha-galactosidase (Coffea arabica) (UniProt Q42656); conditions: 1000 uM
Alpha-galactosidase (Coffea arabica), sequence (Q42656 whole entry, looked up): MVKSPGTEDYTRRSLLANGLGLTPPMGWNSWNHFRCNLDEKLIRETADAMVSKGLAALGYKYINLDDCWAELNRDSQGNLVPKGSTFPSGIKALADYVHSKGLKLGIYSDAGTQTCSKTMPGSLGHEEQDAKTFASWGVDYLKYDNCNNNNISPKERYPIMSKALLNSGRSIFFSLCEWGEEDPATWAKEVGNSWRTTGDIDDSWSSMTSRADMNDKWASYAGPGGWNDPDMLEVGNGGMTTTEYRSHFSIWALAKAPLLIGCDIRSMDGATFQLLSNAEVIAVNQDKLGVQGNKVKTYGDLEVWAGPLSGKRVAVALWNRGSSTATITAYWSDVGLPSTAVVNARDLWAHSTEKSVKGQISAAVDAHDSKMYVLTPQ

[3] = species: Bos taurus; conditions: 1000 uM
[4] = species: Rattus norvegicus; conditions: 1000 uM
[5] = Inhibitory activity measured against beta-galactosidase of bovine liver by colorimetric assay using the D-glucose oxidase-peroxidase method; parameters: species or system Bos taurus; conditions: in the assay text read “p-nitrophenyl glycoside method” for “D-glucose oxidase-peroxidase method”
How it was run: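 Activity was measured with the appropriate p-nitrophenyl glycoside as substrate at each enzyme's optimum pH. The reaction was stopped with 400 mM Na2CO3, and released p-nitrophenol was read spectrophotometrically at 400 nm.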

[6] = Inhibitory activity measured against beta-galactosidase of rat intestinal lactase by colorimetric assay using the D-glucose oxidase-peroxidase method
How it was run: (§1)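 Enzyme source was brush border membranes from the intestine of male Wistar rats. Each activity was run with the appropriate disaccharide as substrate at that enzyme's optimum pH. Released D-glucose was quantified colorimetrically by the glucose oxidase–peroxidase method.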

[7] = Inhibitory activity measured against beta-galactosidase of rat intestinal lactase by colorimetric assay using the D-glucose oxidase-peroxidase method.
How it was run: as §1

| SMILES | inhibition [1] | inhibition [2] | inhibition [3] | inhibition [4] | IC50 [5] | IC50 [6] | IC50 [7] |
| --- | --- | --- | --- | --- | --- | --- | --- |
| OC[C@H]1N[C@H](CO)[C@@H](O)[C@H](O)[C@H]1O | < 50% | < 50% | < 50% | < 50% | – | – | – |
| OC[C@H]1N[C@H](CO)[C@@H](O)C(O)[C@@H]1O (stereo partly drawn) | – | < 50% | < 50% | < 50% | – | – | – |
| OC[C@@H]1N[C@H](CO)[C@@H](O)[C@H](O)[C@H]1O | < 50% | < 50% | < 50% | < 50% | – | – | – |

Next, values leading:

| inhibition [1] | inhibition [2] | inhibition [3] | inhibition [4] | IC50 [5] | IC50 [6] | IC50 [7] | SMILES |
| --- | --- | --- | --- | --- | --- | --- | --- |
| – | – | – | – | 86 µM | 130 µM | – | OCC1NC(CO)[C@@H](O)C(O)C1O (stereo partly drawn) |
| – | < 50% | < 50% | < 50% | – | – | – | OC[C@@H]1N[C@H](CO)[C@@H](O)[C@H](O)[C@@H]1O |
| < 50% | – | – | – | – | – | 290 µM | OC[C@H]1N[C@H](CO)[C@H](O)C(O)[C@H]1O (stereo partly drawn) |
